Laboratory results as given in ChEMBL document CHEMBL1129262, “Peptidyl anthraquinones as potential antineoplastic drugs: synthesis, DNA binding, redox cycling, and biological activity” (J Med Chem, 1996).

Assays:
[1] = system: HL-60; assay: Effective concentration against cell growth of HL60 cell line by 50%; format: functional; conditions: Homo sapiens, HL-60, read-out: ED50
Summary of the method: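 HL60 cells grown in RPMI-1640 with 10% fetal calf serum. Exponentially growing cells were exposed to drug for 1 h at 37 °C. Survival was read either by MTT, after washing and 96 h culture in drug-free medium, or by cell counting after 72 h culture. Value is the drug concentration inhibiting cell growth by 50%.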

[2] = system: L1210; assay: Effective concentration against cell growth of L1210 cell line by 50%; format: functional; conditions: Mus musculus, L1210, read-out: ED50
Summary of the method: (§1)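 HeLa and L1210 cells grown in Dulbecco's modified Eagle's medium with 5% fetal calf serum, antibiotics and L-glutamine. Exponentially growing cells were exposed to drug for 1 h at 37 °C. Growth was scored by MTT, after washing and 96 h drug-free culture, or by cell counting after 72 h. Value is the concentration giving 50% growth inhibition.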

[3] = Exclusion parameter (base pairs); format: ADME
Summary of the method: (§2)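 DNA titrations were run at constant anthraquinone concentration while the DNA/drug ratio was varied, at 25 °C in 10 mM Tris pH 7.0 with 1 mM EDTA and NaCl added to set ionic strength. Binding was followed by fluorescence quenching, or by absorbance at 500–750 nm for non-fluorescent drugs. McGhee–von Hippel analysis gave the intrinsic constant K and the exclusion parameter n.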

[4] = system: HeLa; assay: Effective concentration against cell growth of HeLa cell line by 50%; format: functional; conditions: Homo sapiens, read-out: ED50; summary of the method: as §1
[5] = system: Nucleic Acid; assay: Intrinsic Binding constant of compound to DNA at pH 7 and 25 Centigrade; format: functional; conditions: Bos taurus; summary of the method: as §2
[6] = Exclusion parameter (base pairs; format: ADME
Summary of the method: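 Fluorometric titration at 25 °C in 10 mM Tris pH 7.0, 1 mM EDTA, NaCl set to the chosen ionic strength. DNA/drug ratio varied at constant drug concentration by mixing drug-alone and drug-plus-DNA solutions. Nonfluorescent drugs followed spectrophotometrically at 500–750 nm. Data fitted by McGhee–von Hippel to give K and the exclusion parameter n.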

EC50 [1]	EC50 [2]	Exclusion parameter [3]	EC50 [4]	K x10e-5 [5]	Structure (SMILES)	Exclusion parameter [6]
1.9 µM	0.9 µM	2.3	1.6 µM	2.2 M⁻¹	NCC(=O)Nc1ccc(NC(=O)CN)c2c1C(=O)c1ccccc1C2=O	–
30 µM	–	–	–	–	N[C@@H](Cc1c[nH]c2ccccc12)C(=O)NCC(=O)Nc1ccc(NC(=O)CNC(=O)[C@@H](N)Cc2c[nH]c3ccccc23)c2c1C(=O)c1ccccc1C2=O	–
28 µM	–	–	–	–	NC(Cc1c[nH]c2ccccc12)C(=O)NCC(=O)Nc1ccc(NC(=O)CNC(=O)C(N)Cc2c[nH]c3ccccc23)c2c1C(=O)c1ccccc1C2=O (configuration not stated)	–
2 µM	0.31 µM	2.1	2.7 µM	3.6 M⁻¹	NCC(=O)Nc1ccc(N)c2c1C(=O)c1ccccc1C2=O	–
> 100 µM	–	2.3	> 100 µM	17.5 M⁻¹	NCCCC[C@H](N)C(=O)NCC(=O)Nc1ccc(NC(=O)CNC(=O)[C@@H](N)CCCCN)c2c1C(=O)c1ccccc1C2=O	–
–	–	2.4	–	2.4 M⁻¹	NCC(=O)NCC(=O)NCC(=O)Nc1ccc(NC(=O)CNC(=O)CNC(=O)CN)c2c1C(=O)c1ccccc1C2=O	–
> 100 µM	–	2.4	> 100 µM	33 M⁻¹	NCCCCC(N)C(=O)NCC(=O)Nc1ccc(NC(=O)CNC(=O)C(N)CCCCN)c2c1C(=O)c1ccccc1C2=O (configuration not stated)	–
2 µM	0.24 µM	2.2	2.7 µM	1.7 M⁻¹	NCC(=O)NCC(=O)Nc1ccc(N)c2c1C(=O)c1ccccc1C2=O	–
2.3 µM	0.8 µM	2.5	2.4 µM	2.4 M⁻¹	NCC(=O)NCC(=O)Nc1ccc(NC(=O)CNC(=O)CN)c2c1C(=O)c1ccccc1C2=O	–

Structure (SMILES)	EC50 [1]	EC50 [2]	Exclusion parameter [3]	EC50 [4]	K x10e-5 [5]	Exclusion parameter [6]
O=C1c2ccccc2C(=O)c2c(NCCNCCO)ccc(NCCNCCO)c21 [AMETANTRONE]	0.88 µM	0.1 µM	–	3.1 µM	3.4 M⁻¹	2.7
